Reference: PMC3483883 (Bioorganic & medicinal chemistry letters, 2012)

Columns and labels:
LdTopIB [1] = target: T1, LdTopIB (Leishmania donovani, UniProt A0A3Q8IHS4+Q8WQM6); assay: Plasmid DNA relaxation assay, LdTopIB; assay type: biochemical
leukotriene B4 ω-oxidase = conditions: read-out: IC50 leukotriene B4 ω-oxidase; suicide inhibitor; cited from earlier work
hTopIB [2] = target: T2, hTopIB (Homo sapiens, UniProt P11387); assay: Plasmid DNA relaxation assay, hTopIB; assay type: biochemical
T2 sequence (P11387 1-765): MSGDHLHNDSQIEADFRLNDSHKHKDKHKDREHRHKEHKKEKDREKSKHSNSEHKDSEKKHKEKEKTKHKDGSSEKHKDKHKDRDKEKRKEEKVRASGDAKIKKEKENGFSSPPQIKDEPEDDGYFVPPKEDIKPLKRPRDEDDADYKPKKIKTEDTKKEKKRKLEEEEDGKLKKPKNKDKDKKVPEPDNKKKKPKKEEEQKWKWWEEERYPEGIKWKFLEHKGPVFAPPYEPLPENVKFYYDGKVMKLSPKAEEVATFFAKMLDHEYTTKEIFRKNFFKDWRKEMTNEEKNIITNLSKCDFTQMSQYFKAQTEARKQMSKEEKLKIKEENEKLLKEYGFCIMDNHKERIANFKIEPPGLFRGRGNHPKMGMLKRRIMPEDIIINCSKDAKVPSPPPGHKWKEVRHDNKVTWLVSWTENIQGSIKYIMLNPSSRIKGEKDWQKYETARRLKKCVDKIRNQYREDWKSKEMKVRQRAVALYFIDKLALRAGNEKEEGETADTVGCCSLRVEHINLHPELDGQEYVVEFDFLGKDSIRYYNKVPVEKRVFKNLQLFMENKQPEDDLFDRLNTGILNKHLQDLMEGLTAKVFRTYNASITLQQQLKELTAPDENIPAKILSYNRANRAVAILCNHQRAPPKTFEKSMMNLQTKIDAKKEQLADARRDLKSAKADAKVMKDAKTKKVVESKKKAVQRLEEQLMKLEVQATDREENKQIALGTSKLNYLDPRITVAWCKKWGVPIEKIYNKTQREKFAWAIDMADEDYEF

[3] = tested on: Leishmania donovani, Trypanosoma brucei rhodesiense, Trypanosoma cruzi; assay: Antiprotozoal activity against all the studied protozoa; assay type: cell-based; conditions: read-out: IC50 values against all the studied protozoa
How it was run: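 In vitro growth-inhibition IC50 against L. donovani, T. cruzi and T. b. rhodesiense. Values are averages of at least two independent assays, each run in duplicate. Reference drugs in the same set are melarsoprol, benznidazole, miltefosine and podophyllotoxin.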

[4] = tested on: L. infantum promastigotes; conditions: 400 μM, 24 h
[5] = tested on: fluconazole resistant Candida albicans strains; conditions: series of strains; cited from earlier work
[6] = tested on: Trypanosoma brucei rhodesiense (bloodstream forms); assay: Antiprotozoal activity against T. brucei rhodesiense bloodstream forms; assay type: cell-based; conditions: read-out: Trypanosoma brucei rhodesiense IC50
[7] = tested on: Leishmania donovani (axenic amastigotes); assay: Antiprotozoal activity against L. donovani axenic amastigotes; assay type: cell-based; conditions: read-out: Leishmania donovani IC50
L6 cell cytotoxicity = assay type: cell-based; conditions: rat, L6 cells (rat skeletal myoblasts)
[8] = tested on: Murine macrophages BALB/c; assay: Toxicity against BALB/c murine macrophages; assay type: cell-based; conditions: Mus musculus, Macrophage, read-out: Murine macrophages BALB/c IC50
[9] = tested on: L. infantum promastigotes; assay: Activity against L. infantum promastigotes; assay type: cell-based; conditions: Leishmania infantum, read-out: IC50 against L. infantum promastigotes
LdTopIB [10] = target: T1, LdTopIB; assay: Supercoiled plasmid DNA TopIB-mediated cleavage assay, LdTopIB; assay type: biochemical
hTopIB [11] = target: T2, hTopIB; assay: Supercoiled plasmid DNA TopIB-mediated cleavage assay, hTopIB; assay type: biochemical; conditions: 100 μM

`CC[C@@]1(O)C(=O)OCc2c1cc1n(c2=O)Cc2cc3ccccc3nc2-1` [CPT, camptothecin, reference compound] showed an EC50 (LdTopIB [1]) of 0.67 ± 0.08 µM.

In the case of `C#CCCCCCCCCCCCCCCCC(=O)O` [17-ODA, 17-octadecynoic acid], the IC50 (leukotriene B4 ω-oxidase) is listed as less than 5 µM.

For `CCCCCCCCCCCC#CC(=O)O` [2-TDA, 2-tetradecynoic acid], the EC50 (LdTopIB [1]) was 67.8 ± 1.1 µM, the EC50 (hTopIB [2]) was greater than 100 µM and the “inhibition of hTopIB at 100 μM” value (hTopIB [2]) was “neither 2-TDA nor 2-HDA was inhibitory”. It also gave an IC50 [3] of 24.7 to 255 µM.

For `OO` [hydrogen peroxide], the “apoptotic cells (Annexin-V-FITC)” value [4] was “positive test”.

`CCCCCCCCCCCCCCCC#CC(=O)O` [2-ODA, 2-octadecynoic acid] showed an EC50 (LdTopIB [1]) of 5.3 ± 0.7 µM.

In the case of `CCCCCCCCCCCC#CCCCCC(=O)O` [6-ODA, 6-octadecynoic acid], the “IC50 against fluconazole resistant Candida albicans strains” value [5] is given as 0.45 to 0.65 µg/mL.

Compound `Nc1nc(N)nc(Nc2ccc([As]3SCC(CO)S3)cc2)n1` (stereo not shown) [Melarsoprol, reference compound] has an IC50 [6] of 0.0075 µM.

Work on `CCCCCCCCCCCCCC#CC(=O)O` [2-HDA, 2-hexadecynoic acid] yielded an IC50 [6] of 83.6 µM, an IC50 [7] of 17.8 µM and an IC50 (L6 cell cytotoxicity) of 340 µM. For the same compound, the EC50 (LdTopIB [1]) was 28.7 ± 1.3 µM, the EC50 (hTopIB [2]) was greater than 100 µM and the “inhibition of hTopIB at 100 μM” value (hTopIB [2]) was “neither 2-TDA nor 2-HDA was inhibitory”. For the same compound, the IC50 [8] was greater than 100 µM, the IC50 [9] was 14.9 µM and the “inhibition of catalytic activity of LdTopIB” value (LdTopIB [10]; 100 μM) was “inhibits the catalytic activity”. The “enzymatic activity of LdTopIB after pre-incubation” value (LdTopIB [10]; pre-incubated 15 min with 100 μM before DNA and CPT) was “fully inhibited”, the “inhibition of hTopIB” value (hTopIB [11]) was “no inhibition” and the IC50 [3] was 17.8 to 83.6 µM.
